What was measured:
Type in all cases: toxicity, cell-based
U2OS [1] = experiment: Incucyte cell viability with U2OS; conditions: human, 10 µM, compound concentration 10 uM; note: filed as whole numbers so only -1 and 0 and 1 occur
HEK-293T = experiment: Incucyte cell viability with HEK293T; conditions: human, 10 µM, compound concentration 10 uM; note: filed as whole numbers so only -1 and 0 and 1 occur
U2OS [2] = experiment: Multiplex assay against U2OS; conditions: human
In short: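 At seeding, live cells were stained with Hoechst33342, BioTracker Green Microtubule Cytoskeleton Dye, MitoTracker Red and Annexin V Alexa Fluor 680. After compound addition they were imaged on a CQ1 microscope at 37°C and 5% CO2, and CellPathfinder machine-learning gating sorted them into Hoechst high-intensity objects or normal cells, with normal cells further split into healthy, pyknosed or fragmented nuclei and pyknosed cells into mitotic or apoptotic. Tubulin, mitochondrial-mass and membrane-permeability phenotypes are given as per cents of cells with healthy nuclei.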

[3] = 6 h, replicate number 1, timepoint 6 hours
[4] = 12 h, replicate number 1, timepoint 12 hours
[5] = 18 h, replicate number 1, timepoint 18 hours
[6] = 24 h, replicate number 1, timepoint 24 hours
[7] = 12 h, 1 µM, compound concentration 1 uM, replicate 1
[8] = 12 h, 1 µM, compound concentration 1 uM, replicate 2
[9] = 12 h, 10 µM, compound concentration 10 uM, replicate 1
[10] = 12 h, 10 µM, compound concentration 10 uM, replicate 2
[11] = 24 h, 1 µM, compound concentration 1 uM, replicate 1
[12] = 24 h, 1 µM, compound concentration 1 uM, replicate 2
[13] = 24 h, 10 µM, compound concentration 10 uM, replicate 1
[14] = 24 h, 10 µM, compound concentration 10 uM, replicate 2

Compound: CN(C)C/C=C/C(=O)Nc1cc2c(Nc3ccc(F)c(Cl)c3)ncnc2cc1O[C@H]1CCOC1.O=C(O)/C=C\C(=O)O.O=C(O)/C=C\C(=O)O [AFATINIB DIMALEATE]
- Growth Rate (U2OS [1]; 0 h, replicate number 1, timepoint 0 hours): 0
- Growth Rate (U2OS [1]; 0 h, replicate number 2, timepoint 0 hours): 1
- Growth Rate (U2OS [1]; [3]): 0
- Growth Rate (U2OS [1]; [4]): 0
- Growth Rate (U2OS [1]; [5]): 0
- Growth Rate (U2OS [1]; [6]): 0
- Growth Rate (HEK-293T; [3]): 0
- Growth Rate (HEK-293T; [4]): 0
- Growth Rate (HEK-293T; [5]): 0
- Growth Rate (HEK-293T; [6]): 0
- Population Apoptotic (%) (U2OS [2]; [7]): 56%
- Population Fragmented Nuclei (%) (U2OS [2]; [7]): 4%
- Population Healthy Nuclei (%) (U2OS [2]; [7]): 85%
- Population Hoechst High Intensity Objects (%) (U2OS [2]; [7]): 3%
- Population Membrane Permeable-Phenotype (%) (U2OS [2]; [7]): 20%
- Population Mitochondria Different-Phenotype (%) (U2OS [2]; [7]): 8%
- Population Mitotic Cells (%) (U2OS [2]; [7]): 43%
- Population Normal (%) (U2OS [2]; [7]): 96%
- Population Pyknosed Nuclei (%) (U2OS [2]; [7]): 10%
- Population Tubulin-Different-Phenotype (%) (U2OS [2]; [7]): 18%
- Population Apoptotic (%) (U2OS [2]; [8]): 37%
- Population Fragmented Nuclei (%) (U2OS [2]; [8]): 7%
- Population Healthy Nuclei (%) (U2OS [2]; [8]): 86%
- Population Hoechst High Intensity Objects (%) (U2OS [2]; [8]): 11%
- Population Membrane Permeable-Phenotype (%) (U2OS [2]; [8]): 14%
- Population Mitochondria Different-Phenotype (%) (U2OS [2]; [8]): 18%
- Population Mitotic Cells (%) (U2OS [2]; [8]): 62%
- Population Normal (%) (U2OS [2]; [8]): 88%
- Population Pyknosed Nuclei (%) (U2OS [2]; [8]): 6%
- Population Tubulin-Different-Phenotype (%) (U2OS [2]; [8]): 24%
- Population Apoptotic (%) (U2OS [2]; [9]): 62%
- Population Healthy Nuclei (%) (U2OS [2]; [9]): 56%
- Population Hoechst High Intensity Objects (%) (U2OS [2]; [9]): 2%
- Population Membrane Permeable-Phenotype (%) (U2OS [2]; [9]): 25%
- Population Mitochondria Different-Phenotype (%) (U2OS [2]; [9]): 37%
- Population Mitotic Cells (%) (U2OS [2]; [9]): 37%
- Population Normal (%) (U2OS [2]; [9]): 97%
- Population Pyknosed Nuclei (%) (U2OS [2]; [9]): 26%
- Population Tubulin-Different-Phenotype (%) (U2OS [2]; [9]): 89%
- Population Apoptotic (%) (U2OS [2]; [10]): 68%
- Population Fragmented Nuclei (%) (U2OS [2]; [10]): 16%
- Population Healthy Nuclei (%) (U2OS [2]; [10]): 47%
- Population Hoechst High Intensity Objects (%) (U2OS [2]; [10]): 13%
- Population Membrane Permeable-Phenotype (%) (U2OS [2]; [10]): 18%
- Population Mitochondria Different-Phenotype (%) (U2OS [2]; [10]): 62%
- Population Mitotic Cells (%) (U2OS [2]; [10]): 31%
- Population Normal (%) (U2OS [2]; [10]): 86%
- Population Pyknosed Nuclei (%) (U2OS [2]; [10]): 35%
- Population Tubulin-Different-Phenotype (%) (U2OS [2]; [10]): 86%
- Population Apoptotic (%) (U2OS [2]; [11]): 72%
- Population Fragmented Nuclei (%) (U2OS [2]; [11]): 6%
- Population Healthy Nuclei (%) (U2OS [2]; [11]): 85%
- Population Hoechst High Intensity Objects (%) (U2OS [2]; [11]): 1%
- Population Membrane Permeable-Phenotype (%) (U2OS [2]; [11]): 16%
- Population Mitochondria Different-Phenotype (%) (U2OS [2]; [11]): 10%
- Population Mitotic Cells (%) (U2OS [2]; [11]): 27%
- Population Normal (%) (U2OS [2]; [11]): 98%
- Population Pyknosed Nuclei (%) (U2OS [2]; [11]): 8%
- Population Tubulin-Different-Phenotype (%) (U2OS [2]; [11]): 20%
- Population Apoptotic (%) (U2OS [2]; [12]): 75%
- Population Fragmented Nuclei (%) (U2OS [2]; [12]): 7%
- Population Healthy Nuclei (%) (U2OS [2]; [12]): 87%
- Population Hoechst High Intensity Objects (%) (U2OS [2]; [12]): 10%
- Population Membrane Permeable-Phenotype (%) (U2OS [2]; [12]): 15%
- Population Mitochondria Different-Phenotype (%) (U2OS [2]; [12]): 21%
- Population Mitotic Cells (%) (U2OS [2]; [12]): 25%
- Population Normal (%) (U2OS [2]; [12]): 89%
- Population Pyknosed Nuclei (%) (U2OS [2]; [12]): 5%
- Population Tubulin-Different-Phenotype (%) (U2OS [2]; [12]): 24%
- Population Apoptotic (%) (U2OS [2]; [13]): 81%
- Population Fragmented Nuclei (%) (U2OS [2]; [13]): 10%
- Population Healthy Nuclei (%) (U2OS [2]; [13]): 65%
- Population Membrane Permeable-Phenotype (%) (U2OS [2]; [13]): 26%
- Population Mitochondria Different-Phenotype (%) (U2OS [2]; [13]): 66%
- Population Mitotic Cells (%) (U2OS [2]; [13]): 18%
- Population Pyknosed Nuclei (%) (U2OS [2]; [13]): 24%
- Population Tubulin-Different-Phenotype (%) (U2OS [2]; [13]): 49%
- Population Apoptotic (%) (U2OS [2]; [14]): 93%
- Population Fragmented Nuclei (%) (U2OS [2]; [14]): 22%
- Population Healthy Nuclei (%) (U2OS [2]; [14]): 41%
- Population Hoechst High Intensity Objects (%) (U2OS [2]; [14]): 8%
- Population Membrane Permeable-Phenotype (%) (U2OS [2]; [14]): 29%
- Population Mitochondria Different-Phenotype (%) (U2OS [2]; [14]): 72%
- Population Mitotic Cells (%) (U2OS [2]; [14]): 6%
- Population Normal (%) (U2OS [2]; [14]): 91%
- Population Pyknosed Nuclei (%) (U2OS [2]; [14]): 36%
- Population Tubulin-Different-Phenotype (%) (U2OS [2]; [14]): 47%
